Source: publication PMC10339699 (Clinical and Translational Science, 2023)
≈ marks a conversion by molar mass, not a printed value. Where two headings read alike, the source gives them in different places.

Experiments:
[1] = Safety and tolerability; format: in vivo, human
[2] = format: in vivo, human
[3] = Part 2: urinary excretion of unchanged rilzabrutinib; format: in vivo, human
[4] = tested on: gut flora; assay: Gut flora metabolism in vitro; format: in vitro ADME; settings: in vitro studies (unpublished data)
[5] = Part 1: plasma PK of [14C]‐rilzabrutinib after i.v. microtracer dose; format: in vivo; settings: male, human, iv, 100 ug
[6] = Part 1: plasma PK of rilzabrutinib after single oral 400 mg tablet; format: in vivo, human
[7] = tested on: BTK; settings: within 4 h of dosing, multiple dosing; cited from earlier work
[8] = pH‐dependent solubility; format: physicochemical
[9] = previous bioavailability study; ref PRN1008‐006, unpublished data; cited from earlier work
[10] = Part 2: total radioactivity PK in plasma and whole blood; format: in vivo, human; settings: part 2, plasma total radioactivity
[11] = format: in vivo, human; remark: listed apart in the source
[12] = Part 1: absolute oral bioavailability; format: in vivo; settings: male, human, plasma, 400 mg
How it was run: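 Healthy subjects (n = 8) fasted overnight 10 h, then took a 400 mg oral tablet with 240 mL water. At 120 min, ~100 μg [14C]-labelled microtracer (~1 μCi) was given as an ~2-min i.v. push. K2 EDTA plasma was analysed by acetonitrile precipitation and LC-MS/MS (0.100–100 ng/mL). Noncompartmental AUC used linear-up/log-down. F was the GLSM oral/i.v. ratio with 90% CI, from a model with formulation fixed and subject random.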

[13] = bile collection subjects, through the last collection interval
[14] = non‐bile collection subjects, through the last collection interval
[15] = male, human, plasma, po, 400 mg
[16] = part 1, oral 400 mg tablet (test), mixed‐effect model
[17] = part 1, single oral 400 mg tablet, dose normalized, geometric mean (CV)

With `CC(C)(/C=C(\C#N)C(=O)N1CCC[C@@H](n2nc(-c3ccc(Oc4ccccc4)cc3F)c3c(N)ncnc32)C1)N1CCN(C2COC2)CC1` [rilzabrutinib] as the compound, how does the “Clinical laboratory evaluations, vital signs, 12‐lead electrocardiogram, physical examinations” value ([1]; both parts of the study) read?
The value was “no clinically significant findings”.

And the Tolerability ([1]; both parts of the study, healthy male subjects)?
Its Tolerability is “well‐tolerated”.

What about the “Deaths, serious adverse events, or TEAEs leading to discontinuation” value ([1]; either part of the study) of the same compound?
The value was “No deaths, serious adverse events, or treatment emergent adverse events (TEAEs) leading to discontinuation”.

And the “Severity of TEAEs” value ([1]; entire study, except for one moderate TEAE (viral infection) not treatment related)?
Its value is “mild”.

What about the “Total number of TEAEs” value ([1]; part 1) of the same compound?
The value was “three”.

What about the “Total number of TEAEs” value ([1]; part 2) of the same compound?
Its value is 13.

What about the “Subjects who reported TEAEs” value ([1]; part 2, six of 10 subjects) of the same compound?
Its value is 60%.

And the “Administered radioactivity recovered in the first 192 h postdose” value ([2]; bile collection subjects)?
Its value is 87.1%.

What about the “Administered radioactivity recovered in bile, average” value ([2]; bile collection subjects, 3-8 h postdose) of the same compound?
The value was 6.29%.

And the “Administered radioactivity recovered in feces, average” value [2, 13]?
Its value is 72.7%.

And the “Administered radioactivity recovered in urine, average” value [2, 13]?
The value was 5.42%.

And the “Administered radioactivity recovered within the first 168 h of dosing” value ([2]; non‐bile collection subjects)?
Its value is 92.1%.

What about the “Administered radioactivity recovered in feces, mean” value [2, 14] of the same compound?
Its value is 87.0%.

And the “Administered radioactivity recovered in urine, mean” value [2, 14]?
Its value is 5.25%.

And the CL renal ([3]; male, human, urine and plasma, po, 300 mg)?
The CL renal was 4.05 mL/min.

What about the “f eu (percentage of dose excreted in urine as unchanged drug)” value ([3]; unchanged rilzabrutinib in urine, 0–312 h, 300 mg oral, geometric mean (CV)) of the same compound?
The value was 3.02%.

What about the Gut flora metabolism [4] of the same compound?
Its Gut flora metabolism is “high gut flora metabolism”.

What about the Vd [5] of the same compound?
The Vd was 149 L.

And the clearance [5]?
The clearance was 968 mL/min.

What about the “Delay in T max for tablet formulation as compared to liquid formulation” value ([6]; 400 mg tablet (part 1) versus 300 mg solution (part 2)) of the same compound?
Its value is 1 h.

And the AUC(0-inf) [6, 15]?
Its AUC(0-inf) is 336 ng·h/mL.

And the AUC(0-t) [6, 15]?
Its AUC(0-t) is 334 ng·h/mL.

What about the Cmax [6, 15] of the same compound?
The Cmax was 108 ng/mL.

What about the Tmax [6, 15] of the same compound?
The Tmax was 2.03 h.

What about the “DN AUC0–inf, GLSM” value [6, 16] of the same compound?
The value was 0.839 ng·h/mL/mg.

And the “DN AUC0–last, GLSM” value [6, 16]?
The value was 0.835 ng·h/mL/mg.

And the “DN AUC0–inf” value [6, 17]?
The value was 0.839 (62.2) [n = 8] h ng/mL/mg.

And the “DN AUC0–last” value [6, 17]?
The value was 0.835 (62.7) [n = 8] h ng/mL/mg.

And the BTK occupancy [7]?
Its BTK occupancy is “greater than 90%”.

And the solubility [8]?
The solubility was 40 µg/mL (≈ 60.1 µM).

What about the solubility ([8]; aqueous buffer) of the same compound?
The solubility was greater than 120000 µg/mL.

And the “PK exposure after 300 mg oral solution and 400 mg tablet formulation” value [9]?
Its value is “comparable”.

And the Circulating metabolite identified [10]?
The Circulating metabolite identified was “thiocyanate”.

What about the half-life ([11]; male, human, plasma, po, 300 mg) of the same compound?
Its half-life is 2.45 h.

What about the CL/F ([11]; part 2, single oral 300 mg solution, geometric mean (CV)) of the same compound?
The CL/F was 904 L/h.

What about the bioavailability [12] of the same compound?
Its bioavailability is less than 5%.
